Measurements: ChEMBL document CHEMBL1136119, “Novel IKK inhibitors: beta-carbolines” (Bioorg Med Chem Lett, 2003)

Assays:
[1] = molecular target: T1, Inhibitor of nuclear factor kappa-B kinase subunit beta (Homo sapiens, UniProt O14920); assay: Inhibitory activity against IkappaB kinase(IKK) isolated from HeLa cells activated with recombinant […] in an ELISA phosphorylation assay.; assay type: cell-free
T1 sequence (O14920 whole entry): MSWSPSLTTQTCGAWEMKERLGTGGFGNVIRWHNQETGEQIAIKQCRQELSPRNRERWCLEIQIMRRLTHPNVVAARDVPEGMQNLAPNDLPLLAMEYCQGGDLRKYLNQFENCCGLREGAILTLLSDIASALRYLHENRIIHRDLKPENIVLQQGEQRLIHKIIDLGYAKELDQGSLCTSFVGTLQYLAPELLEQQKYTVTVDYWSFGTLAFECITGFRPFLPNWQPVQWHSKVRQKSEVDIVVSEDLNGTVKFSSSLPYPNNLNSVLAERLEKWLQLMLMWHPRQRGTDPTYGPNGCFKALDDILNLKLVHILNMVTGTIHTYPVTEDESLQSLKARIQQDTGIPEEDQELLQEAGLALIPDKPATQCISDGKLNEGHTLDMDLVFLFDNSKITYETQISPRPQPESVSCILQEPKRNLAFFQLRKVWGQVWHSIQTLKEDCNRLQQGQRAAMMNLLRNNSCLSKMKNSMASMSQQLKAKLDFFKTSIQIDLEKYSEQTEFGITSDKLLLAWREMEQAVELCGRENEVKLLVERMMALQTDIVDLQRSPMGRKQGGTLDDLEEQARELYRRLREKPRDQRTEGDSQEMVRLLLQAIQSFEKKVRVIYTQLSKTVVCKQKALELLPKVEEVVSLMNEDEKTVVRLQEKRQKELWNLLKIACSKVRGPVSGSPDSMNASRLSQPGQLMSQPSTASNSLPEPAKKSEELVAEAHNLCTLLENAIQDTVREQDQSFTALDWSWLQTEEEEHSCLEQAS

Protein kinase C (PKC) = assay: Inhibitory activity against protein kinase C.; assay type: protein assay
Casein kinase II = Casein kinase II (Homo sapiens, UniProt P19784+P67870+P68400); assay: Inhibitory activity against CKII kinase.; assay type: protein-complex assay
Casein kinase II, sequence (P67870 whole entry): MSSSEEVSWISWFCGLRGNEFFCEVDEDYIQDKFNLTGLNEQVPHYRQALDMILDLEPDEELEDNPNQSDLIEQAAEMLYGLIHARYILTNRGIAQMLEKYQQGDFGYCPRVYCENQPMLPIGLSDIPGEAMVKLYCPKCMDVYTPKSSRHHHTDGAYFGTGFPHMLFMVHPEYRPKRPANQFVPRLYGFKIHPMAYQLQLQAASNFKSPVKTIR
Casein kinase II, sequence (P68400 whole entry): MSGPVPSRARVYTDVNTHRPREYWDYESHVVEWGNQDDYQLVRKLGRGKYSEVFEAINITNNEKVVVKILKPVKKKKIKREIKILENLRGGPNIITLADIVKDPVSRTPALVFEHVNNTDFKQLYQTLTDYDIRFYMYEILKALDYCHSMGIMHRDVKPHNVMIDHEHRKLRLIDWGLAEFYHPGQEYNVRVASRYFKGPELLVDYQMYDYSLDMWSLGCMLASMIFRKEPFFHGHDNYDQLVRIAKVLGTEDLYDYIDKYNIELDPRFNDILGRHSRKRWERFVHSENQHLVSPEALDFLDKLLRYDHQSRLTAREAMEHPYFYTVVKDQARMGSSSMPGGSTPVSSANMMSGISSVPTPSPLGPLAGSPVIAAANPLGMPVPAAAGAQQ
Casein kinase II, sequence (P19784 whole entry): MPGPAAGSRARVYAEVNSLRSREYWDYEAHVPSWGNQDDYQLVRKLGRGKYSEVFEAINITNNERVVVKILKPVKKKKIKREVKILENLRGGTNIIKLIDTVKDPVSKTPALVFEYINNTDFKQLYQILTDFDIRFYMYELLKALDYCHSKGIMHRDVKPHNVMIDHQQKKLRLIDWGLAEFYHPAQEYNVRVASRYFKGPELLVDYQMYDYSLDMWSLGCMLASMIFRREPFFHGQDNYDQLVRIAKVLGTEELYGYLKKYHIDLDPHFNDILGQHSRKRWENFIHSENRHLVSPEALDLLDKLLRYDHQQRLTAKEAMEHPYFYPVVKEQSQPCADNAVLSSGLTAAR

[2] = molecular target: T2, cAMP-dependent protein kinase (PKA) (Homo sapiens, UniProt P22694+P17612+P22612); assay: Inhibitory activity against protein kinase A.; assay type: protein assay
[3] = molecular target: Protein kinase C (PKC) (Homo sapiens) (UniProt O94806+P41743+P17252+P05129+Q05655+P05771+Q05513+Q02156+P24723+Q15139+Q04759); assay: Inhibition of Protein kinase C at 25 uM; assay type: protein assay
HeLa = assay: Inhibition of IkappaB kinase(IKK) from HeLa cells activated by recombinant MEKK1 in ELISA at 25 uM; assay type: cell-based; settings: Homo sapiens
[4] = molecular target: Casein kinase II (Homo sapiens) (UniProt P67870+P68400+P19784); assay: Inhibition of the casein kinase CKII at 25 uM; assay type: protein-complex assay
[5] = molecular target: T2, cAMP-dependent protein kinase (PKA); assay: Inhibition of Protein kinase A at 25 uM; assay type: protein assay
[6] = molecular target: NF-kappa-B essential modulator (Homo sapiens, UniProt Q9Y6K9); assay: Inhibition of GST-IkB phosphorylation by TNF-alpha stimulated HeLa cell lysate (IP-IKKgamma); assay type: functional, cell-free
NF-kappa-B essential modulator, sequence (Q9Y6K9 whole entry): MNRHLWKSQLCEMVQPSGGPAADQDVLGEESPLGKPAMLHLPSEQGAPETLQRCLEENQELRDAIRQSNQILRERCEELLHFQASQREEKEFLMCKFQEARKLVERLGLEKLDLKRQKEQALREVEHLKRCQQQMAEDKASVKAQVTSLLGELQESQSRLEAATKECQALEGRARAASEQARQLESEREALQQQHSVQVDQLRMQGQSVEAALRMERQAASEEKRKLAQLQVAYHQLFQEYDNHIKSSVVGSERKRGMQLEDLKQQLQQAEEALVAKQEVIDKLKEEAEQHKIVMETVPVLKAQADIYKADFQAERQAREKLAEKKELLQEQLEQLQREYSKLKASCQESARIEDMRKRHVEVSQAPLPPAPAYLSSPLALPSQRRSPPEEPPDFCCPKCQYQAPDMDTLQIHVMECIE
Summary of the method: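 Endogenous IKK complex immunoprecipitated with anti-IKKγ antibody from HeLa cells stimulated with TNF-α (20 ng/mL, 5 min) and lysed in NP-40 IP buffer; beads preincubated with varying inhibitor concentrations 30 min at 30 °C; reaction started with bacterially expressed GST-IκB[5-55] plus MgATP with [γ-32P]ATP, 30 min at 30 °C; phosphorylated substrate quantified by SDS-PAGE and phosphorimaging; IC50.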

Mus musculus = assay: Systemic level of TNF-alpha after oral administration in mice; assay type: functional
Summary of the method: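 Female BALB/c mice given compound orally (50 mg/kg, 5 mL/kg), followed by intraperitoneal E. coli LPS (serotype 0127:B8); blood taken by cardiac puncture into heparin after CO2 euthanasia, spun at 4 °C, and plasma TNF-α measured relative to vehicle-treated controls.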

Structure (SMILES)	IC50 [1]	IC50 (Protein kinase C (PKC))	IC50 (Casein kinase II)	IC50 [2]	inhibition [3]	inhibition (HeLa)	inhibition [4]	inhibition [5]	EC50 [6]	Reduction (Mus musculus)
O=C(Nc1cc(Cl)cc2c1[nH]c1cnccc12)c1ccccc1	0.7 µM	> 25 µM	> 25 µM	> 25 µM	–	–	–	–	–	–
COc1cccc(C(=O)Nc2cc(Cl)cc3c2[nH]c2cnccc23)c1	0.6 µM	> 25 µM	> 25 µM	> 25 µM	–	–	–	–	–	–
FC(F)(F)c1ccc2[nH]c3cnccc3c2c1	1.1 µM	–	–	–	–	–	–	–	–	–
CNc1cc(Cl)cc2c3cc[nH]cc-3nc12	1.8 µM	–	–	–	–	–	–	–	–	–
O=C(Nc1cc(Cl)cc2c1[nH]c1cnccc12)c1ccncc1	0.3 µM	> 25 µM	> 25 µM	> 25 µM	–	–	–	–	–	–
CC(=O)Nc1cc(Cl)cc2c3cc[nH]cc-3nc12	0.6 µM	> 25 µM	> 25 µM	> 25 µM	–	–	–	–	–	–
COc1c(Cl)cc2c3cc[nH]cc-3nc2c1Cl	0.17 µM	> 25 µM	> 25 µM	> 25 µM	–	–	–	–	–	–
Clc1cc2c3cc[nH]cc-3nc2c(Cl)c1OCC1CCCCC1	3 µM	> 25 µM	> 25 µM	> 25 µM	–	–	–	–	–	–
O=C(Nc1cc(Cl)cc2c1[nH]c1cnccc12)c1ccccn1	1 µM	> 25 µM	> 25 µM	> 25 µM	–	–	–	–	–	–
Oc1c(Cl)cc2c3cc[nH]cc-3nc2c1Cl	11 µM	> 25 µM	> 25 µM	> 25 µM	–	–	–	–	–	–
Brc1ccc2[nH]c3cnccc3c2c1	0.6 µM	> 25 µM	> 25 µM	> 25 µM	–	–	–	–	–	–
N#Cc1ccc2[nH]c3cnccc3c2c1	1.1 µM	–	–	–	–	–	–	–	–	–
COc1ccccc1C(=O)Nc1cc(Cl)cc2c1[nH]c1cnccc12	> 20 µM	> 25 µM	> 25 µM	> 25 µM	–	–	–	–	–	–
c1ccc2c(c1)[nH]c1cnccc12 [NORHARMANE]	15 µM	> 25 µM	> 25 µM	> 25 µM	–	–	–	–	–	–
COc1ccc2[nH]c3cnccc3c2c1Br	1 µM	15 µM	2 µM	–	65%	90%	75%	10%	–	–
O=C(Nc1cc(Cl)cc2c1[nH]c1cnccc12)N1CCOCC1	> 20 µM	> 25 µM	> 25 µM	> 25 µM	–	–	–	–	–	–
CCOc1c(Cl)cc2c3cc[nH]cc-3nc2c1Cl	0.14 µM	> 25 µM	> 25 µM	> 25 µM	–	–	–	–	–	–
O=[N+]([O-])c1cc(Cl)cc2c3cc[nH]cc-3nc12	4 µM	> 25 µM	> 25 µM	> 25 µM	–	–	–	–	–	–

Structure (SMILES)	IC50 [1]	IC50 (Protein kinase C (PKC))	IC50 (Casein kinase II)	IC50 [2]	inhibition [3]	inhibition (HeLa)	inhibition [4]	inhibition [5]	EC50 [6]	Reduction (Mus musculus)
CN(C)c1cc(Cl)cc2c3cc[nH]cc-3nc12	1.8 µM	–	–	–	–	–	–	–	–	–
O=C(Nc1cc(Cl)cc2c1[nH]c1cnccc12)c1cccnc1	0.1 µM	> 25 µM	> 25 µM	> 25 µM	–	–	–	–	0.15 µM	60%
Fc1ccc2[nH]c3cnccc3c2c1	2 µM	> 25 µM	> 25 µM	> 25 µM	–	–	–	–	–	–
COC(=O)Nc1cc(Cl)cc2c3cc[nH]cc-3nc12	0.7 µM	> 25 µM	> 25 µM	> 25 µM	–	–	–	–	–	–
Clc1cc(Cl)c2[nH]c3cnccc3c2c1	0.2 µM	> 25 µM	> 25 µM	> 25 µM	–	–	–	–	–	–
CS(=O)(=O)Nc1cc(Cl)cc2c3cc[nH]cc-3nc12	8.3 µM	> 25 µM	> 25 µM	> 25 µM	–	–	–	–	–	–
COc1ccc(C(=O)Nc2cc(Cl)cc3c2[nH]c2cnccc23)cc1	1.3 µM	> 25 µM	> 25 µM	> 25 µM	–	–	–	–	–	–
O=C(CCCO)Nc1cc(Cl)cc2c3cc[nH]cc-3nc12	> 20 µM	> 25 µM	> 25 µM	> 25 µM	–	–	–	–	–	–
COc1ccc2[nH]c3cnccc3c2c1	4 µM	> 25 µM	> 25 µM	> 25 µM	–	–	–	–	–	–
O=C(Oc1c(Cl)cc2c3cc[nH]cc-3nc2c1Cl)N1CCOCC1	3.2 µM	–	–	–	–	–	–	–	–	–
O=S(=O)(Nc1cc(Cl)cc2c1[nH]c1cnccc12)c1ccccc1	> 20 µM	> 25 µM	> 25 µM	> 25 µM	–	–	–	–	–	–
Nc1cc(Cl)cc2c3cc[nH]cc-3nc12	1.3 µM	–	–	–	–	–	–	–	–	–
O=C(Cc1ccccn1)Nc1cc(Cl)cc2c1[nH]c1cnccc12	3 µM	> 25 µM	> 25 µM	> 25 µM	–	–	–	–	–	–
Clc1ccc2[nH]c3cnccc3c2c1	0.6 µM	> 25 µM	> 25 µM	> 25 µM	–	–	–	–	–	–
Clc1cc(NCc2ccccc2)c2[nH]c3cnccc3c2c1	> 20 µM	> 25 µM	> 25 µM	> 25 µM	–	–	–	–	–	–
Clc1cc2c([nH]c3cnccc32)c(Cl)c1OCC1CC1	0.08 µM	> 25 µM	> 25 µM	> 25 µM	–	–	–	–	–	–
CNC(=O)Nc1cc(Cl)cc2c3cc[nH]cc-3nc12	> 20 µM	> 25 µM	> 25 µM	> 25 µM	–	–	–	–	–	–
